Source: ChEMBL document CHEMBL4706495, “A novel class of small molecule inhibitors with radioprotective properties” (Eur J Med Chem, 2020)
Active and inactive are the calls of the source. No cut-off for these calls is given here.

How the values were obtained:
[1] = tested on: Jurkat; test: Cytotoxicity against human Jurkat cells assessed as cell viability at 10 uM measured after 48 hrs by WST-1 assay relative to control; format: functional; conditions: read-out: Activity
Procedure, shortened: (§1)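 Ten-line human panel (9 cancer, 1 non-cancerous). Cells were seeded at a pre-established optimal density (500–30 × 10³ per well) and settled overnight. Compounds came from 10 mM DMSO stocks and were tested at two concentrations. WST-1 readout followed the manufacturer's protocol at the end of cultivation. Viability is expressed as % of untreated control cells, mean of three independent experiments.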

[2] = tested on: MOLT-4; test: Cytotoxicity against human MOLT-4 cells assessed as cell viability at 10 uM measured after 48 hrs by WST-1 assay relative to control; format: functional; conditions: read-out: Activity; procedure, shortened: as §1
[3] = tested on: A549; test: Cytotoxicity against human A549 cells assessed as cell viability at 100 uM measured after 48 hrs by WST-1 assay relative to control; format: functional; conditions: read-out: Activity; procedure, shortened: as §1
[4] = tested on: Mus musculus; test: Radioprotective activity in C57Bl/6 mouse assessed as body weight gain at 100 mg/kg, ip administered 5 min prior to gamma-irradation at 8.5 Gy measured after 30 days relative to control; format: functional
[5] = tested on: HeLa; test: Cytotoxicity against human HeLa cells assessed as cell viability at 100 uM measured after 48 hrs by WST-1 assay relative to control; format: functional; conditions: read-out: Activity; procedure, shortened: as §1
[6] = tested on: MCF7; test: Cytotoxicity against human MCF7 cells assessed as cell viability at 10 uM measured after 48 hrs by WST-1 assay relative to control; format: functional; conditions: read-out: Activity; procedure, shortened: as §1
[7] = tested on: Mus musculus; test: Radioprotective activity in C57Bl/6 mouse assessed as average body weight at 100 mg/kg, ip administered 5 min prior to gamma-irradation at 8.5 Gy and measured immediately (reference value: 25.4 +/- 2.6 g); format: functional
[8] = Toxicity in C57Bl/6 mouse assessed as average body weight at 100 mg/kg, ip measured after 30 days (reference value: 27 +/ 3.2 g); format: organism-based; conditions: in vivo, 720 h, time 30 day
[9] = Toxicity in C57Bl/6 mouse assessed as mouth death at 100 mg/kg, ip measured after 30 days; format: organism-based; conditions: in vivo, 720 h, time 30 day
Procedure, shortened: (§2)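 Safety in C57Bl/6 mice (27 ± 3 g) given a single 100 mg/kg i.p. injection without irradiation. Deaths, adverse effects and body weight followed over 30 days against an untreated control group. Weight reported as change from day 0.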

[10] = tested on: A2780; test: Cytotoxicity against human A2780 cells assessed as cell viability at 10 uM measured after 48 hrs by WST-1 assay relative to control; format: functional; conditions: read-out: Activity; procedure, shortened: as §1
[11] = tested on: Jurkat; test: Cytotoxicity against human Jurkat cells assessed as cell viability at 100 uM measured after 48 hrs by WST-1 assay relative to control; format: functional; conditions: read-out: Activity; procedure, shortened: as §1
[12] = tested on: MOLT-4; test: Radioprotective activity against gamma irradiation-induced apoptosis in human MOLT-4 cells assessed as viable cells at 100 uM pretreated with compound for 1 hr followed by gamma irradiation and measured after 24 hrs by annexinV/propidium iodide staining based flow cytometry (reference value: 40 %); format: functional; conditions: MOLT-4, light or radiation study, time 25 hrs, read-out: Activity
[13] = tested on: Mus musculus; test: Radioprotective activity in C57Bl/6 mouse assessed as median survival time at 100 mg/kg, ip administered 5 min prior to gamma-irradation at 8.5 Gy and measured after 30 days (reference value: 12 days); format: functional
[14] = tested on: PANC-1; test: Cytotoxicity against human PANC-1 cells assessed as cell viability at 10 uM measured after 48 hrs by WST-1 assay relative to control; format: functional; conditions: read-out: Activity; procedure, shortened: as §1
[15] = tested on: HeLa; test: Cytotoxicity against human HeLa cells assessed as cell viability at 10 uM measured after 48 hrs by WST-1 assay relative to control; format: functional; conditions: read-out: Activity; procedure, shortened: as §1
[16] = Toxicity in C57Bl/6 mouse assessed as adverse effects at 100 mg/kg, ip measured after 30 days; format: organism-based; conditions: in vivo, 720 h, time 30 day; procedure, shortened: as §2
[17] = tested on: MCF7; test: Cytotoxicity against human MCF7 cells assessed as cell viability at 100 uM measured after 48 hrs by WST-1 assay relative to control; format: functional; conditions: read-out: Activity; procedure, shortened: as §1
[18] = Toxicity in C57Bl/6 mouse assessed as average body weight at 100 mg/kg, ip and measured immediately (reference value: 26.3 +/- 2.4 g); format: organism-based; conditions: in vivo
[19] = tested on: Mus musculus; test: Radioprotective activity in C57Bl/6 mouse assessed as average body weight at 100 mg/kg, ip administered 5 min prior to gamma-irradation at 8.5 Gy and measured after 30 days; format: functional
[20] = tested on: PANC-1; test: Cytotoxicity against human PANC-1 cells assessed as cell viability at 100 uM measured after 48 hrs by WST-1 assay relative to control; format: functional; conditions: read-out: Activity; procedure, shortened: as §1
[21] = tested on: A549; test: Cytotoxicity against human A549 cells assessed as maximum tolerated concentration incubated for 24 hrs by MTT assay; format: functional
Procedure, shortened: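 A-549 cells in DMEM with 10% FBS and 1% penicillin-streptomycin, left to attach overnight. Compounds made up in PBS, serially diluted in DMEM, incubated 24 h, then viability read by MTT reduction against untreated controls on each plate. MTC taken as the highest concentration showing no significant difference from non-treated control (t-test).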

[22] = tested on: SAOS-2; test: Cytotoxicity against human SAOS-2 cells assessed as cell viability at 100 uM measured after 48 hrs by WST-1 assay relative to control; format: functional; conditions: read-out: Activity; procedure, shortened: as §1
[23] = tested on: SAOS-2; test: Cytotoxicity against human SAOS-2 cells assessed as cell viability at 10 uM measured after 48 hrs by WST-1 assay relative to control; format: functional; conditions: read-out: Activity; procedure, shortened: as §1
[24] = Toxicity in C57Bl/6 mouse assessed as change in body weight at 100 mg/kg, ip measured after 30 days (reference value: 103 +/- 12 %); format: organism-based; conditions: in vivo, 720 h, time 30 day
[25] = tested on: MOLT-4; test: Cytotoxicity against human MOLT-4 cells assessed as cell viability at 100 uM measured after 48 hrs by WST-1 assay relative to control; format: functional; conditions: read-out: Activity; procedure, shortened: as §1
[26] = tested on: A2780; test: Cytotoxicity against human A2780 cells assessed as cell viability at 100 uM measured after 48 hrs by WST-1 assay relative to control; format: functional; conditions: read-out: Activity; procedure, shortened: as §1
[27] = Cytotoxicity against human MRC5 cells assessed as cell viability at 100 uM measured after 48 hrs by WST-1 assay relative to control; format: cell-based; conditions: read-out: Activity; procedure, shortened: as §1
[28] = tested on: HT-29; test: Cytotoxicity against human HT-29 cells assessed as cell viability at 10 uM measured after 48 hrs by WST-1 assay relative to control; format: functional; conditions: read-out: Activity; procedure, shortened: as §1
[29] = tested on: A549; test: Cytotoxicity against human A549 cells assessed as cell viability at 10 uM measured after 48 hrs by WST-1 assay relative to control; format: functional; conditions: read-out: Activity; procedure, shortened: as §1
[30] = tested on: A549; test: Cytotoxicity against human A549 cells assessed as reduction in cell viability incubated for 24 hrs by MTT assay; format: functional, cell-based; conditions: A549, 24 h
Procedure, shortened: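 A-549 cells in DMEM with 10% FBS and 1% penicillin-streptomycin were attached overnight. Compounds were prepared in PBS and serially diluted in DMEM, then incubated 24 h. Viability was read by colorimetric MTT reduction against an untreated control on each plate (100%). IC50 came from four-parameter nonlinear regression of the log concentration-response curve, mean ± SEM. MTC is the highest concentration not differing from control (t-test).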

[31] = tested on: HT-29; test: Cytotoxicity against human HT-29 cells assessed as cell viability at 100 uM measured after 48 hrs by WST-1 assay relative to control; format: functional; conditions: read-out: Activity; procedure, shortened: as §1
[32] = Cytotoxicity against human MRC5 cells assessed as cell viability at 10 uM measured after 48 hrs by WST-1 assay relative to control; format: cell-based; conditions: read-out: Activity; procedure, shortened: as §1
[33] = tested on: Mus musculus; test: Radioprotective activity in C57Bl/6 mouse assessed as increase in absolute NK population at 100 mg/kg, ip pretreated with compound for 5 min followed by gamma irradiation at 8.5 Gy and measured after 12 to 30 days by flow cytometry; format: functional, organism-based
Procedure, shortened: (§3)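 C57Bl/6 mice receive 100 mg/kg i.p. 5 min before a single 8.5 Gy ⁶⁰Co γ dose. At 7, 12 and 30 days post-irradiation, 100 µl peripheral blood is stained with anti-CD3ε, CD19 and NK1.1 antibodies for 30 min at 4 °C in the dark. Samples are washed twice and analysed by flow cytometry for T, B and NK cells. Mean ± SEM.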

[34] = tested on: Mus musculus; test: Radioprotective activity in C57Bl/6 mouse assessed as increase in absolute T-lymphocytes at 100 mg/kg, ip pretreated with compound for 5 min followed by gamma irradiation at 8.5 Gy and measured after 12 to 30 days by flow cytometry; format: functional, organism-based; procedure, shortened: as §3
[35] = tested on: Mus musculus; test: Radioprotective activity in C57Bl/6 mouse assessed as increase in absolute B-lymphocytes at 100 mg/kg, ip pretreated with compound for 5 min followed by gamma irradiation at 8.5 Gy and measured after 12 to 30 days by flow cytometry; format: functional, organism-based; procedure, shortened: as §3

Structure (SMILES)	viability at 10 µM [1]	viability at 10 µM [2]	viability at 100 µM [3]	viability at 100 µM [5]	viability at 10 µM [6]	viability at 10 µM [10]	viability at 100 µM [11]	viability at 100 µM [12]	viability at 10 µM [14]	viability at 10 µM [15]	viability at 100 µM [17]	viability at 100 µM [20]	MTD [21]	viability at 100 µM [22]	viability at 10 µM [23]	viability at 100 µM [25]	viability at 100 µM [26]	viability at 48 h, 100 µM [27]	viability at 10 µM [28]	viability at 10 µM [29]	also measured
COc1cccc(OC)c1OCC(O)CN1CCN(CCO)CC1 (centres undefined)	110%	105%	99%	94%	101%	95%	84%	61%	104%	101%	90%	115%	1.56 mM	82%	106%	76%	83%	115%	102%	97%	Activity [4]: 109%; Activity [7]: 27.3 g; Activity [8]: 27.6 g; Activity [9]: Non-Toxic; MST [13]: 12 days; Activity [16]: Non-Toxic; Activity [18]: 27 g; Activity [19]: 27.7 g; Activity [24]: 102%; IC50 [30]: 7.81 mM; viability at 100 µM [31]: 141%
OCCN1CCN(CC(O)COc2ccccc2)CC1 (centres undefined)	104%	92%	99%	107%	104%	96%	91%	57%	90%	95%	98%	108%	0.59 mM	96%	102%	96%	96%	101%	97%	97%	viability at 48 h, 10 µM [32]: 101%; IC50 [30]: 5.78 mM; viability at 100 µM [31]: 97%
COc1cc([N+](=O)[O-])ccc1OCC(O)CN1CCN(CCO)CC1 (centres undefined)	101%	92%	105%	108%	103%	99%	92%	59%	92%	101%	98%	105%	0.78 mM	94%	103%	99%	95%	97%	99%	93%	Activity [33]: Active; Activity [4]: 101%; Activity [34]: Active; Activity [7]: 26.1 g; Activity [8]: 28.5 g; Activity [35]: Active; Activity [9]: Non-Toxic; viability at 48 h, 10 µM [32]: 97%; MST [13]: 11 days; Activity [16]: Non-Toxic; Activity [18]: 27.8 g; Activity [19]: 26.5 g; Activity [24]: 103%; IC50 [30]: 4.45 mM; viability at 100 µM [31]: 111%
